Laboratory results as given in ChEMBL document CHEMBL1158358, “Synthesis, antimicrobial and cytotoxic activities of some 5-arylidene-4-thioxo-thiazolidine-2-ones” (Eur J Med Chem, 2009).
In brackets after ≈: the same amount, converted by molar mass.

Experiments:
Format in all cases: functional
[1] = system: Candida albicans; assay: Antimicrobial activity against Candida albicans UFPEDA 1007 at 300 ug/disk after 48 hrs by disk diffusion method; settings: UFPEDA 1007, 48 h, read-out: IZ
Outline: (§1)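 Preliminary screen by disk diffusion. Paper disks (6 mm) holding 300 µg of compound were placed on agar plates inoculated with a standardized microbial suspension. DMSO-only disks served as negative controls. A mean inhibition zone below 7 mm was scored as no sensitivity. Values are means, n = 3.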

[2] = system: HEp-2; assay: Cytotoxicity against human Hep2 cells at 10 ug/mL after 72 hrs by MTT assay; settings: HEp-2, 72 h, read-out: GI
Outline: (§2)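 MTT antiproliferative assay. Cells were diluted to 10⁵ cells/mL in 96-well plates and preincubated for 24 h at 37 °C in humid 5% CO₂. Compounds or vincristine (reference) were then added. Formazan was dissolved and OD read at 540 nm, compared with medium-only control cells. Run in triplicate.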

[3] = system: Staphylococcus aureus; assay: Antimicrobial activity against multidrug-resistant Staphylococcus aureus H.C. 20981 isolate after 20 hrs by twofold serial dilution technique; settings: H.C. 20981, 20 h
Outline: (§3)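 Twofold serial dilution MIC in agar plates against Gram-positive strains and multidrug-resistant clinical isolates. Inoculum applied was 10⁵ CFU/plate. Plates with culture medium plus DMSO served as negative control. MIC was read after incubation at 35 °C for 20 h.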

[4] = system: Staphylococcus aureus; assay: Antimicrobial activity against Staphylococcus aureus UFPEDA 01 after 20 hrs by twofold serial dilution technique; settings: UFPEDA 01, 20 h; outline: as §3
[5] = system: Candida albicans; assay: Antimicrobial activity against Candida albicans UFPEDA 1007 after 48 hrs by twofold serial dilution technique; settings: UFPEDA 1007, 48 h
Outline: (§4)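 MIC was determined by twofold serial dilution. Bacteria were tested in plates at 10⁵ CFU/plate and read after 20 h. C. albicans was tested in tubes at 10³ CFU/tube and read after 48 h. All incubations were at 35 °C. Medium plus DMSO served as the negative control.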

[6] = system: Staphylococcus aureus; assay: Antimicrobial activity against Staphylococcus aureus UFPEDA 01 at 300 ug/disk after 24 hrs by disk diffusion method; settings: UFPEDA 01, 24 h, read-out: IZ; outline: as §1
[7] = system: Staphylococcus; assay: Antimicrobial activity against coagulase-negative Staphylococcus H.A.M. 338 isolate after 20 hrs by twofold serial dilution technique; settings: H.A.M. 338, 20 h; outline: as §4
[8] = system: Mycolicibacterium smegmatis; assay: Antimicrobial activity against Mycobacterium smegmatis UFPEDA 71 at 300 ug/disk after 24 hrs by disk diffusion method; settings: UFPEDA 71, 24 h, read-out: IZ; outline: as §1
[9] = system: Enterococcus faecalis; assay: Antimicrobial activity against Enterococcus faecalis UFPEDA 138 after 20 hrs by twofold serial dilution technique; settings: UFPEDA 138, 20 h; outline: as §4
[10] = system: Bacillus subtilis; assay: Antimicrobial activity against Bacillus subtilis UFPEDA 16 after 20 hrs by twofold serial dilution technique; settings: UFPEDA 16, 20 h; outline: as §4
[11] = system: NCI-H292; assay: Cytotoxicity against human NCI-H292 cells at 5 ug/mL after 72 hrs by MTT assay; settings: NCI-H292, 72 h, read-out: GI; outline: as §2
[12] = system: Pseudomonas aeruginosa; assay: Antimicrobial activity against Pseudomonas aeruginosa UFPEDA 39 at 300 ug/disk after 24 hrs by disk diffusion method; settings: UFPEDA 39, 24 h, read-out: IZ; outline: as §1
[13] = system: Serratia marcescens; assay: Antimicrobial activity against Serratia marcescens UFPEDA 398 at 300 ug/disk after 24 hrs by disk diffusion method; settings: UFPEDA 398, 24 h, read-out: IZ; outline: as §1
[14] = system: Enterococcus faecalis; assay: Antimicrobial activity against multidrug-resistant Enterococcus faecalis H.C. 24708 isolate after 20 hrs by twofold serial dilution technique; settings: H.C. 24708, 20 h; outline: as §3
[15] = system: Enterococcus faecalis; assay: Antimicrobial activity against multidrug-resistant Enterococcus faecalis H.C. 21944 isolate after 20 hrs by twofold serial dilution technique; settings: H.C. 21944, 20 h; outline: as §3
[16] = system: NCI-H292; assay: Cytotoxicity against human NCI-H292 cells at 10 ug/mL after 72 hrs by MTT assay; settings: NCI-H292, 72 h, read-out: GI; outline: as §2
[17] = system: Micrococcus luteus; assay: Antimicrobial activity against Micrococcus luteus UFPEDA 06 at 300 ug/disk after 24 hrs by disk diffusion method; settings: UFPEDA 06, 24 h, read-out: IZ; outline: as §1
[18] = system: NCI-H292; assay: Cytotoxicity against human NCI-H292 cells at 1.25 ug/mL after 72 hrs by MTT assay; settings: NCI-H292, 72 h, read-out: GI; outline: as §2
[19] = system: Micrococcus luteus; assay: Antimicrobial activity against Micrococcus luteus UFPEDA 06 after 20 hrs by twofold serial dilution technique; settings: UFPEDA 06, 20 h; outline: as §4
[20] = system: Staphylococcus aureus; assay: Antimicrobial activity against multidrug-resistant Staphylococcus aureus H.C. 20794 isolate after 20 hrs by twofold serial dilution technique; settings: H.C. 20794, 20 h; outline: as §3
[21] = system: Bacillus subtilis; assay: Antimicrobial activity against Bacillus subtilis UFPEDA 16 at 300 ug/disk after 24 hrs by disk diffusion method; settings: UFPEDA 16, 24 h, read-out: IZ; outline: as §1
[22] = system: Escherichia coli; assay: Antimicrobial activity against Escherichia coli UFPEDA 224 at 300 ug/disk after 24 hrs by disk diffusion method; settings: UFPEDA 224, 24 h, read-out: IZ; outline: as §1
[23] = system: Staphylococcus aureus; assay: Antimicrobial activity against multidrug-resistant Staphylococcus aureus H.C. 20489 isolate after 20 hrs by twofold serial dilution technique; settings: H.C. 20489, 20 h; outline: as §3
[24] = system: HEp-2; assay: Cytotoxicity against human Hep2 cells at 5 ug/mL after 72 hrs by MTT assay; settings: HEp-2, 72 h, read-out: GI; outline: as §2
[25] = system: NCI-H292; assay: Cytotoxicity against human NCI-H292 cells at 2.5 ug/mL after 72 hrs by MTT assay; settings: NCI-H292, 72 h, read-out: GI; outline: as §2
[26] = system: Staphylococcus; assay: Antimicrobial activity against coagulase-negative Staphylococcus H.A.M. 278 isolate after 20 hrs by twofold serial dilution technique; settings: H.A.M. 278, 20 h; outline: as §4
[27] = system: HEp-2; assay: Cytotoxicity against human Hep2 cells at 1.25 ug/mL after 72 hrs by MTT assay; settings: HEp-2, 72 h, read-out: GI; outline: as §2
[28] = system: Mycolicibacterium smegmatis; assay: Antimicrobial activity against Mycobacterium smegmatis UFPEDA 71 after 20 hrs by twofold serial dilution technique; settings: UFPEDA 71, 20 h; outline: as §4
[29] = system: Enterococcus faecalis; assay: Antimicrobial activity against multidrug-resistant Enterococcus faecalis H.C. 24962 isolate after 20 hrs by twofold serial dilution technique; settings: H.C. 24962, 20 h; outline: as §3
[30] = system: HEp-2; assay: Cytotoxicity against human Hep2 cells at 2.5 ug/mL after 72 hrs by MTT assay; settings: HEp-2, 72 h, read-out: GI; outline: as §2
[31] = system: Enterococcus faecalis; assay: Antimicrobial activity against multidrug-resistant Enterococcus faecalis H.C. 21752 isolate after 20 hrs by twofold serial dilution technique; settings: H.C. 21752, 20 h; outline: as §3
[32] = system: Staphylococcus aureus; assay: Antimicrobial activity against multidrug-resistant Staphylococcus aureus H.C. 21036 isolate after 20 hrs by twofold serial dilution technique; settings: H.C. 21036, 20 h; outline: as §3
[33] = system: Enterococcus faecalis; assay: Antimicrobial activity against Enterococcus faecalis UFPEDA 138 at 300 ug/disk after 24 hrs by disk diffusion method; settings: UFPEDA 138, 24 h, read-out: IZ; outline: as §1
[34] = system: Staphylococcus aureus; assay: Antimicrobial activity against multidrug-resistant Staphylococcus aureus H.C. 21141 isolate after 20 hrs by twofold serial dilution technique; settings: H.C. 21141, 20 h; outline: as §3
[35] = system: Staphylococcus aureus; assay: Antimicrobial activity against multidrug-resistant Staphylococcus aureus H.C. 20905 isolate after 20 hrs by twofold serial dilution technique; settings: H.C. 20905, 20 h; outline: as §3

| Compound | zone of inhibition at 300 µg/disc [1] [mm] | inhibition of growth at 10 µg/mL [2] [%] | MIC [3] [µg/mL] | MIC [4] [µg/mL] | MIC [5] [µg/mL] | zone of inhibition at 300 µg/disc [6] [mm] | MIC [7] [µg/mL] | zone of inhibition at 300 µg/disc [8] [mm] | MIC [9] [µg/mL] | MIC [10] [µg/mL] | inhibition of growth at 5 µg/mL [11] [%] | zone of inhibition at 300 µg/disc [12] [mm] | zone of inhibition at 300 µg/disc [13] [mm] | MIC [14] [µg/mL] | MIC [15] [µg/mL] | inhibition of growth at 10 µg/mL [16] [%] | zone of inhibition at 300 µg/disc [17] [mm] | inhibition of growth at 1.25 µg/mL [18] [%] | MIC [19] [µg/mL] | MIC [20] [µg/mL] | also measured |
| --- | --- | --- | --- | --- | --- | --- | --- | --- | --- | --- | --- | --- | --- | --- | --- | --- | --- | --- | --- | --- | --- |
| O=C1NC(=S)/C(=C/c2c(Cl)cccc2Cl)S1 | 15 | 8.73 | 8 (≈ 27.6 µM) | 4 (≈ 13.8 µM) | 32 (≈ 110 µM) | 20 | 4 (≈ 13.8 µM) | 17 | 16 (≈ 55.1 µM) | 8 (≈ 27.6 µM) | 10.3 | < 7 | < 7 | 16 (≈ 55.1 µM) | 8 (≈ 27.6 µM) | 32.8 | 18 | 4.36 | 16 (≈ 55.1 µM) | 4 (≈ 13.8 µM) | zone of inhibition at 300 µg/disc [21]: 20 mm; zone of inhibition at 300 µg/disc [22]: < 7 mm; MIC [23]: 4 µg/mL (≈ 13.8 µM); inhibition of growth at 5 µg/mL [24]: -2.39%; inhibition of growth at 2.5 µg/mL [25]: 7.7%; MIC [26]: 4 µg/mL (≈ 13.8 µM); inhibition of growth at 1.25 µg/mL [27]: -9.16%; MIC [28]: 4 µg/mL (≈ 13.8 µM); MIC [29]: 16 µg/mL (≈ 55.1 µM); inhibition of growth at 2.5 µg/mL [30]: -4.24%; MIC [31]: 8 µg/mL (≈ 27.6 µM); MIC [32]: 8 µg/mL (≈ 27.6 µM); zone of inhibition at 300 µg/disc [33]: < 7 mm; MIC [34]: 8 µg/mL (≈ 27.6 µM); MIC [35]: 4 µg/mL (≈ 13.8 µM) |
| O=C1NC(=S)/C(=C/c2ccccc2F)S1 | 16 | 11.2 | 4 (≈ 16.7 µM) | 8 (≈ 33.4 µM) | 32 (≈ 134 µM) | 24 | 16 (≈ 66.9 µM) | 20 | 32 (≈ 134 µM) | 32 (≈ 134 µM) | 25.2 | < 7 | < 7 | 32 (≈ 134 µM) | 32 (≈ 134 µM) | 40.4 | 25 | 4.29 | 32 (≈ 134 µM) | 8 (≈ 33.4 µM) | zone of inhibition at 300 µg/disc [21]: 23 mm; zone of inhibition at 300 µg/disc [22]: < 7 mm; MIC [23]: 4 µg/mL (≈ 16.7 µM); inhibition of growth at 5 µg/mL [24]: 8.86%; inhibition of growth at 2.5 µg/mL [25]: 7.78%; MIC [26]: 32 µg/mL (≈ 134 µM); inhibition of growth at 1.25 µg/mL [27]: -8.34%; MIC [28]: 32 µg/mL (≈ 134 µM); MIC [29]: 32 µg/mL (≈ 134 µM); inhibition of growth at 2.5 µg/mL [30]: 1.66%; MIC [31]: 32 µg/mL (≈ 134 µM); MIC [32]: 2 µg/mL (≈ 8.36 µM); zone of inhibition at 300 µg/disc [33]: 20 mm; MIC [34]: 8 µg/mL (≈ 33.4 µM); MIC [35]: 8 µg/mL (≈ 33.4 µM) |
| O=C1NC(=S)/C(=C/c2ccc(Br)cc2)S1 | 15 | 18.2 | 4 (≈ 13.3 µM) | 4 (≈ 13.3 µM) | 32 (≈ 107 µM) | 23 | 4 (≈ 13.3 µM) | 17 | 16 (≈ 53.3 µM) | 2 (≈ 6.66 µM) | 16.6 | < 7 | < 7 | 8 (≈ 26.6 µM) | 8 (≈ 26.6 µM) | 36.5 | 21 | 1.1 | 8 (≈ 26.6 µM) | 2 (≈ 6.66 µM) | zone of inhibition at 300 µg/disc [21]: 18 mm; zone of inhibition at 300 µg/disc [22]: < 7 mm; MIC [23]: 4 µg/mL (≈ 13.3 µM); inhibition of growth at 5 µg/mL [24]: 15.4%; inhibition of growth at 2.5 µg/mL [25]: 1.19%; MIC [26]: 4 µg/mL (≈ 13.3 µM); inhibition of growth at 1.25 µg/mL [27]: -3.16%; MIC [28]: 4 µg/mL (≈ 13.3 µM); MIC [29]: 8 µg/mL (≈ 26.6 µM); inhibition of growth at 2.5 µg/mL [30]: -0.36%; MIC [31]: 8 µg/mL (≈ 26.6 µM); MIC [32]: 4 µg/mL (≈ 13.3 µM); zone of inhibition at 300 µg/disc [33]: 17 mm; MIC [34]: 4 µg/mL (≈ 13.3 µM); MIC [35]: 4 µg/mL (≈ 13.3 µM) |
